From ChEMBL document CHEMBL1153067, “Synthesis and optimization of 2-pyridin-3-yl-benzo[d][1,3]oxazin-4-one based inhibitors of human neutrophil elastase” (Bioorg Med Chem Lett, 2009)

Experiments:
[1] = Chemical stability in 200 mM sodium borate buffer at pH 9.2; type: physicochemical
How it was run: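 Alkaline hydrolysis followed by loss of the intact benzoxazinone ring absorbance maximum (340 nm 10 nm) in 200 mM sodium borate, pH 9.2, with 1% DMSO.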

[2] = Stability in heparin treated rat plasma at 2 uM at 37 degC by electrospray ionization mass spectrometry; type: ADME, cell-free
How it was run: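 Compounds at […] incubated at 37 °C in heparinized rat plasma. Plasma proteins precipitated with acetonitrile, then compound quantified by ESI-MS against an internal standard. t1/2 derived from a first-order rate constant fitted to concentration versus time.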

| SMILES | half-life [1] | half-life at 2 µM [2] |
| --- | --- | --- |
| CCc1cc(N(C)C)cc2nc(-c3cccnc3N3CCN(C4CCN(C)CC4)CC3)oc(=O)c12 | 115 h |  |
| CCc1cc(OC)cc2nc(-c3cccnc3N3CCN(C4CCCC4)CC3)oc(=O)c12 |  | 1.5 h |
| CCc1cc(OC)cc2nc(-c3cccnc3N3CCN(CCN4CCOCC4)CC3)oc(=O)c12 |  | 0.317 h |
| CCc1cc(OC)cc2nc(-c3cccnc3N3CCN(CCC#N)CC3)oc(=O)c12 |  | 0.183 h |
| CCc1cc(OC)cc2nc(-c3cccnc3N3CCN(CC(C)C)CC3)oc(=O)c12 |  | 0.8 h |
| CCCCN1CCN(c2ncccc2-c2nc3cc(OC)cc(CC)c3c(=O)o2)CC1 |  | 0.85 h |
| CCc1cc(OC)cc2nc(-c3cccnc3N3CCN(C4CCN(C)CC4)CC3)oc(=O)c12 | 23.3 h |  |
| CCc1cccc2nc(-c3cccnc3N3CCN(C4CCN(C)CC4)CC3)oc(=O)c12 | 0.933 h |  |
| CCc1cc(OC)cc2nc(-c3cccnc3N3CCN(CCOC)CC3)oc(=O)c12 |  | 0.867 h |
| CCc1cc(N(C)C)cc2nc(-c3cccnc3N3CCN(C)CC3)oc(=O)c12 | 122 h |  |
| CCc1cccc2nc(-c3cccnc3N3CCN(C)CC3)oc(=O)c12 | 1.08 h |  |
| CCc1cc(OC)cc2nc(-c3cccnc3N3CCN(CCN(C)C)CC3)oc(=O)c12 |  | 0.13 h |

The remaining lines, values ahead:

| half-life [1] | half-life at 2 µM [2] | SMILES |
| --- | --- | --- |
| 16.7 h | 1.35 h | CCc1cc(OC)cc2nc(-c3cccnc3N3CCC(C(=O)O)CC3)oc(=O)c12 |
|  | 2.5 h | CCc1cc(OC)cc2nc(-c3cccnc3N3CCC[C@@H](C(=O)O)C3)oc(=O)c12 |
|  | 0.283 h | CCc1cc(OC)cc2nc(-c3cccnc3N3CCN(CCO)CC3)oc(=O)c12 |
| 1.48 h |  | CCc1cccc2nc(-c3cccnc3N3CCC(C(=O)O)CC3)oc(=O)c12 |
|  | 2.33 h | CCc1cc(OC)cc2nc(-c3cccnc3N3CCC[C@H](C(=O)O)C3)oc(=O)c12 |
|  | 4.5 h | CCc1cc(OC)cc2nc(-c3cccnc3N3CCN(CC(=O)O)CC3)oc(=O)c12 |
| 4 h | 1.4 h | CCc1cc(OC)cc2nc(-c3cccnc3N3CCN(C)CC3)oc(=O)c12 |
|  | 1.15 h | CCc1cc(OC)cc2nc(-c3cccnc3N3CCN(CC4CC4)CC3)oc(=O)c12 |
